Hits are enriched below; roughly 2.9% of the tested compounds scored in any of these assays.
FAS TE block: inhibitors of human fatty acid synthase thioesterase domain. recombinant FAS-TE, OMFH fluorogenic substrate, fluorescence endpoint. inhibition, % at 15 µM. 0.67% of 360,000 active;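 active = compounds whose normalised, plate-corrected inhibition of enzyme fluorescence in the single-dose primary screen is 50% or more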;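 note: 0% = DMSO with enzyme and 100% = substrate without enzyme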
Target sequence (P49327 whole entry, looked up, the tested form may be a part): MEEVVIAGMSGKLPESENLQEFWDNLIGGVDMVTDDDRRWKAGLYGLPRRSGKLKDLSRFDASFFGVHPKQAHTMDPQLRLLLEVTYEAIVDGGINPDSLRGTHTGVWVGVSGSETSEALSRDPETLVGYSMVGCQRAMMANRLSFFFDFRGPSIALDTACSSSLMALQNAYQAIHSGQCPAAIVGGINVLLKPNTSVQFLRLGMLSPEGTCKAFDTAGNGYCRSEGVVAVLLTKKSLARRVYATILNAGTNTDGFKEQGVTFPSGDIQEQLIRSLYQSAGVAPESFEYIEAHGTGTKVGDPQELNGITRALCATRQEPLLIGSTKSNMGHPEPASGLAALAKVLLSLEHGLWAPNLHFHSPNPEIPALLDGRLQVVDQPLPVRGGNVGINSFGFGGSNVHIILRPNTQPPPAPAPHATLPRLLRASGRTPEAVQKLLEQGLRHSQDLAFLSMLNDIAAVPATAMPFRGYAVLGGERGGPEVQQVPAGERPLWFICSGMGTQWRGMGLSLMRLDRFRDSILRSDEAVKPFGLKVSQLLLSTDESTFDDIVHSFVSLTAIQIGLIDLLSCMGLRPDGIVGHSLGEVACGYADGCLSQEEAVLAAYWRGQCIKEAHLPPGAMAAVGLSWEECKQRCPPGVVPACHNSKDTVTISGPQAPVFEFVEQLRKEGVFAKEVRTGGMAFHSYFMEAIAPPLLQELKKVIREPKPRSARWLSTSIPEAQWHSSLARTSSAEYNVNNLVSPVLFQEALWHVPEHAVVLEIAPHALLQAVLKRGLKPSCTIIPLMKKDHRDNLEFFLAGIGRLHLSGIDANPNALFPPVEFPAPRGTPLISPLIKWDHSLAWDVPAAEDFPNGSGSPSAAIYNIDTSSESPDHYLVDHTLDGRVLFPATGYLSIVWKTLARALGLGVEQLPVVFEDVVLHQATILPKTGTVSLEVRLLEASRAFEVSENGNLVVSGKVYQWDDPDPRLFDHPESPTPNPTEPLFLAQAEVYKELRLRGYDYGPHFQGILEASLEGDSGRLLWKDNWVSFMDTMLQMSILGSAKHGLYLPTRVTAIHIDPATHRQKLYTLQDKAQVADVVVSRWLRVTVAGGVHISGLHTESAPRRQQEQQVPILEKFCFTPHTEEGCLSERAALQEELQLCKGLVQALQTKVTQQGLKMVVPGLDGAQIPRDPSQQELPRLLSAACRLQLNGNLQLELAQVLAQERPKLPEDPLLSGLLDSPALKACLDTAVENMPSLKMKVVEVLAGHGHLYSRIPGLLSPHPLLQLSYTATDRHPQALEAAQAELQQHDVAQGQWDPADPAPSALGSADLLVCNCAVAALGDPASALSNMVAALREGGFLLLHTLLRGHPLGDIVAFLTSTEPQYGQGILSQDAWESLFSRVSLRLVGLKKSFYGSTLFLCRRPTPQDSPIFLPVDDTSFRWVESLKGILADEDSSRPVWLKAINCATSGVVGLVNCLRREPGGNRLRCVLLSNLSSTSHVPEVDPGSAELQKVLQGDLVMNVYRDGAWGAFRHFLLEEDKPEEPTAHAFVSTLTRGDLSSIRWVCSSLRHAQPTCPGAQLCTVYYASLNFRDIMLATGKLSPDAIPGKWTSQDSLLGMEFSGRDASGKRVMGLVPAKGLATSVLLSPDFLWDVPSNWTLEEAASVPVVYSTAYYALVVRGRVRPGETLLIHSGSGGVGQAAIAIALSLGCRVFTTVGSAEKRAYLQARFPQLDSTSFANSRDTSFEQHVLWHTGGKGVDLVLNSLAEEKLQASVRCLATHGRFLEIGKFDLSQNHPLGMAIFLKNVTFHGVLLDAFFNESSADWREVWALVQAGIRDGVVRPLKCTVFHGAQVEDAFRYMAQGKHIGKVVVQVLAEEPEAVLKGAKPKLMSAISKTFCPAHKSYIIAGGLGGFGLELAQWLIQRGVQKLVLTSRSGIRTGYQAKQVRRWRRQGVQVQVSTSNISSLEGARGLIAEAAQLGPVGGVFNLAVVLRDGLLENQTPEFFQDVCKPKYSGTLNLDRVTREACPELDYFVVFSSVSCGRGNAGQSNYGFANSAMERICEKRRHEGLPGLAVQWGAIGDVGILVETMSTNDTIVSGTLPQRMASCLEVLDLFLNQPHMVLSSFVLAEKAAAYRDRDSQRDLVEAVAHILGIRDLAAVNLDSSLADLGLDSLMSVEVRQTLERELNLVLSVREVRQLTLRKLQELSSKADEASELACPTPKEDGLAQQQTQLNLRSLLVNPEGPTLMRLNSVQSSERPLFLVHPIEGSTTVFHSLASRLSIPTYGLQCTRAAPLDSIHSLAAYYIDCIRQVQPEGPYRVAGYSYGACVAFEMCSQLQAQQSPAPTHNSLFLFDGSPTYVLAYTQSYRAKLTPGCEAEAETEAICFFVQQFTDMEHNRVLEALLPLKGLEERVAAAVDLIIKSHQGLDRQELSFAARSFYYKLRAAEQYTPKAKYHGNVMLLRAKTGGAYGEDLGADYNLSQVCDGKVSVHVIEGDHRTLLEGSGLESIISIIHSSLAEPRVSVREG
Arr AP2 block: human beta-arrestin and AP2 interaction inhibition | AID 504490 | 0.31% of 340,000 active | inhibition, % at 10 µM | FITC-arrestin peptide / GST-AP2 beads, flow cytometry; AP2 beta2 appendage carries R879A mutation;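 active = inhibition above a set limit, near 3 SD of compounds lacking own fluorescence, cut at about 54% in these data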;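 note: plate controls were DMSO wells for no effect and 5 µM unlabelled arrestin peptide for full effect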
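system = GST-tagged AP2 beta2-adaptin appendage (R879A) on 4 µm glutathione beads | reagent = FITC-labelled arrestin peptide probe, 50 nM final | schedule = compound with beads 12 min RT, then probe 1 h RT | signal = HyperCyt-sampled flow cytometry, FL1 channel, ex 488/em 535 nm | read-out = percent response from loss of bead-bound FITC fluorescence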
CaV13 ICDI inh: Disruptors of the CACNA1D IQ motif to Ca2+-dependent inactivation inhibitor domain association, primary screening, Förster resonance energy transfer in intact living …; 0.098% of 340,000 active; HEK cells, CFP/YFP FRET ICDI-IQ, plate reader, 10 min; percent FRET-ratio fall versus neutral wells; inhibition, % at 12.3 µM;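 active = mean replicate inhibition of at least 30% and at least 1% of replicates passing that level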;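 note: 0% = median of the neutral control wells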
ADAM10 inh: inhibits human ADAM10. recombinant ADAM10, EDANS/DABCYL FRET peptide cleavage, 3 h. 0.62% of 370,000 active. inhibition, % at 7 µM;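 active = inhibition above a per-campaign cutoff equal to the mean of compounds falling between control-based bounds plus 3 SD, cut at about 20% in these data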;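 note: 0% = DMSO wells while the 100% control is not disclosed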
ADAM17 inh: inhibits human ADAM17; P78536; recombinant ADAM17, EDANS/DABCYL FRET peptide cleavage; inhibition, % at 6.95 µM; 0.83% of 370,000 active; AID 720648;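 active = inhibition above the mean of compounds lying between control limits plus 3 SD, set per campaign, cut at about 8.5% in these data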;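 note: 0% = DMSO-only wells as the low control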
CendR NRP1 mod: modulators of CendR peptide binding to human neuropilin-1 | FAM-RPARPAR peptide binding to NRP-1, fluorescence polarization | inhibition, % at 25 µM | 0.85% of 360,000 active | AID 602438;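 active = inhibition or corrected inhibition above about 18%, plus a signal ratio from 0.5 to 1.5, limit read from the data, passing the limit was not always enough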
* marks the source's active call; other numbers are inactive results.

Results for O=C(COc1ccccc1C(=O)NCc1ccccc1)Nc1ccc(I)cc1 ?
ADAM10 inh: -1.1; ADAM17 inh: -1.6

How did Cc1ccccc1CN1[C@@H](Cc2ccccc2)COCCS1(=O)=O do in these assays?
FAS TE block: 22.0; Arr AP2 block: 0.9; CaV13 ICDI inh: -5.7; ADAM10 inh: -3.5; ADAM17 inh: -3.3; CendR NRP1 mod: 25.6*

What do the screens show for `CCNC(=O)c1cc2c(c(-c3cccc(-c4cccc(C(=O)N(C)C)c4)c3)n1)[C@@H](CCO)N(S(=O)C(C)(C)C)C2` (stereo not given in full)?
FAS TE block: -14.8; CaV13 ICDI inh: -7.5; ADAM10 inh: -20.1; ADAM17 inh: -5.9; CendR NRP1 mod: -60.8

How did CCOc1ccc(-c2n[nH]c(C)c2-c2ccccc2OC)c(O)c1 do in these assays?
FAS TE block: -1.9; Arr AP2 block: -2.6; CaV13 ICDI inh: -4.3; ADAM10 inh: 19.1; ADAM17 inh: 4.3; CendR NRP1 mod: 13.1

What do the screens show for `COc1ccc(C(=O)NC(=O)Nc2ncccc2C)cc1`?
FAS TE block: -8.7; Arr AP2 block: 3.2; CaV13 ICDI inh: -3.5; ADAM10 inh: -3.5; ADAM17 inh: -3.3; CendR NRP1 mod: 31.2*

What do the screens show for `COc1cc(NCCCCCCN)c2ncccc2c1OC`?
FAS TE block: 16.8; Arr AP2 block: 41.2; CaV13 ICDI inh: -6.1; ADAM10 inh: -19.2; ADAM17 inh: -2.7; CendR NRP1 mod: 31.0*

Results for CCCn1c(N)c(N(CCOC)C(=O)CSc2cc(C)c3ccccc3n2)c(=O)[nH]c1=O ?
FAS TE block: -4.1; Arr AP2 block: -9.8; CaV13 ICDI inh: -6.1; ADAM10 inh: 1.9; ADAM17 inh: 1.2; CendR NRP1 mod: 3.5

What do the screens show for `CC(=O)Oc1cccc(C(=O)Nc2ccccc2C(=O)N2CCCC2)c1`?
FAS TE block: -4.2; Arr AP2 block: -4.2; CaV13 ICDI inh: -3.1; ADAM10 inh: -8.9; ADAM17 inh: -4.4; CendR NRP1 mod: 19.5*

How did CCCn1nc(C(=O)Nc2cc(OCC)c(N3CCOCC3)cc2OCC)c2ccccc2c1=O do in these assays?
FAS TE block: 20.5; Arr AP2 block: -0.2; CaV13 ICDI inh: -5.5; ADAM10 inh: 0.5; ADAM17 inh: 0.5; CendR NRP1 mod: 22.5*

What do the screens show for `c1ccc(C[C@H]2COc3c4ccccc4nn32)cc1`?
CaV13 ICDI inh: -6.0; ADAM10 inh: -5.8; ADAM17 inh: -4.6; CendR NRP1 mod: 25.5*

What do the screens show for `CN(C)c1ccc(-c2ccnc3c2CC(C)(C(=O)Nc2cccc(Oc4ccccc4)c2)O3)cc1` (stereo not given)?
FAS TE block: 7.6; CaV13 ICDI inh: -7.4; ADAM10 inh: -293.4; ADAM17 inh: -102.3; CendR NRP1 mod: 1.4

How did O=C(COc1ccc(Br)cc1CO)Nc1ccc(F)cc1 do in these assays?
FAS TE block: 2.2; Arr AP2 block: 6.6; ADAM10 inh: -5.8; ADAM17 inh: 3.7; CendR NRP1 mod: 26.2*

What do the screens show for `COc1cc(C2C3=C(CC(C)(C)CC3=O)N(C)C3=C2C(=O)CC(C)(C)C3)cc(Br)c1O`?
FAS TE block: 1.6; Arr AP2 block: 25.5; CaV13 ICDI inh: 35.5*; ADAM10 inh: -11.6; ADAM17 inh: -5.6; CendR NRP1 mod: 17.6

How did COc1ccc(CN(C)C(=O)CCNS(=O)(=O)c2ccccc2)c(OC)c1 do in these assays?
FAS TE block: -5.9; CaV13 ICDI inh: -6.3; ADAM10 inh: 4.8; ADAM17 inh: 0.2; CendR NRP1 mod: 28.6*

Results for Cn1cc(-c2cc(C(=O)O)on2)cn1 ?
FAS TE block: -3.6; Arr AP2 block: -7.5; CaV13 ICDI inh: -5.1; ADAM10 inh: 8.9; ADAM17 inh: 2.9; CendR NRP1 mod: 25.2*

How did COc1cc(C(=O)Nc2ccccc2N2CCOCC2)ccc1OCc1c(C)noc1C do in these assays?
FAS TE block: 2.5; Arr AP2 block: 0.3; CaV13 ICDI inh: -3.6; ADAM10 inh: 0.5; ADAM17 inh: -0.1; CendR NRP1 mod: 27.2*

What do the screens show for `CN(C)Cc1cn(CC[C@@H]2CC[C@@H](NC(=O)Nc3ccccc3F)[C@@H](CO)O2)nn1`?
CaV13 ICDI inh: -6.3; ADAM10 inh: 7.1; ADAM17 inh: -0.2; CendR NRP1 mod: 17.9

How did CN1CCN(S(=O)(=O)c2ccc(NC(=O)c3cccs3)cc2)CC1 do in these assays?
FAS TE block: -4.9; Arr AP2 block: 0.5; ADAM10 inh: -6.8; ADAM17 inh: -6.5; CendR NRP1 mod: 21.9*

How did C[C@@H]1COc2cc(N3CCCC3)ccc2S(=O)(=O)N1 do in these assays?
CaV13 ICDI inh: -4.1; ADAM10 inh: -12.6; ADAM17 inh: -4.3

How did CCCSc1nc2c(cnn2-c2ccccc2)c(=O)n1N do in these assays?
FAS TE block: -1.4; Arr AP2 block: -10.4; CaV13 ICDI inh: -4.3; ADAM10 inh: -8.4; ADAM17 inh: 0.0; CendR NRP1 mod: -8.9

Results for N#CC(=C1C=CC(=NO)C(Cl)=C1)c1ccccc1 ?
FAS TE block: -146.0; CaV13 ICDI inh: -11.5; ADAM10 inh: 6.6; ADAM17 inh: 4.9; CendR NRP1 mod: 19.7

Results for COc1cc(-c2nnc(SCC(=O)Nc3ccc(C(=O)O)cc3)o2)cc(OC)c1OC ?
FAS TE block: -3.7; Arr AP2 block: 2.6; CaV13 ICDI inh: -5.5; ADAM10 inh: 0.5; ADAM17 inh: -1.3; CendR NRP1 mod: 31.3*

What do the screens show for `COCCOC(=O)c1c(C)oc2ccc(NS(=O)(=O)c3cccs3)cc12`?
FAS TE block: 3.4; Arr AP2 block: 2.1; CaV13 ICDI inh: -3.7; ADAM10 inh: -1.1; ADAM17 inh: 1.6; CendR NRP1 mod: 11.0

Results for Nc1[nH]c(C(=O)c2ccccc2)c(-c2cccnc2)c1C(=O)c1ccccc1 ?
CaV13 ICDI inh: -6.1; ADAM10 inh: -1.4; ADAM17 inh: -4.0

What do the screens show for `CC(/C=N/Nc1nnc(C)c(=O)[nH]1)=C\c1ccccc1`?
FAS TE block: -8.1; Arr AP2 block: 0.7; CaV13 ICDI inh: -8.4; ADAM10 inh: -4.5; ADAM17 inh: -3.5; CendR NRP1 mod: 23.9*

How did CCN(CC)CCCNC(=O)C1c2ccccc2C(=O)N1Cc1ccc(C)cc1 (stereo not given) do in these assays?
FAS TE block: -8.6; Arr AP2 block: -2.5; CaV13 ICDI inh: -5.5; ADAM10 inh: -4.4; ADAM17 inh: -5.5; CendR NRP1 mod: 18.8*

How did COC(=O)[C@]12CCCCC=C1N(Cc1ccccc1)C(=O)[C@H](CC(=O)NCC13CC4CC(CC(C4)C1)C3)C2 do in these assays?
FAS TE block: 9.9; CaV13 ICDI inh: -9.7; ADAM10 inh: 10.6; ADAM17 inh: 2.5; CendR NRP1 mod: 16.0

What do the screens show for `COc1ccc(C(=O)N2CCC[C@H]2C(=O)N2CCC[C@@H]2C(=O)NCc2ccccc2)cc1F`?
CaV13 ICDI inh: -2.5; ADAM10 inh: -0.7; ADAM17 inh: -3.2

How did COC(=O)c1cccc(Cn2ccc3ccc(-c4ccc5ccn(C(=O)C6CC6)c5c4)cc32)c1 do in these assays?
ADAM10 inh: -42.7; ADAM17 inh: -6.8
